{
  "source": "ChEMBL document CHEMBL4325893",
  "about": "“Synthesis and antibacterial profiles of targeted triclosan derivatives” (2019)",
  "key": {"Serratia marcescens": {"system": "Serratia marcescens", "assay": "Antibacterial activity against Serratia marcescens OCC 217 after 18 hrs", "type": "functional", "details": "OCC 217, 18 h", "method_in_brief": "(§1)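 Broth microdilution in Nutrient Broth No. 2; stocks in ethanol diluted to 0.01–128 µg/ml (triclosan) or 0.25–256 µg/ml (glycosides). Overnight 37 °C NB2 cultures diluted 1 in 10^4 in saline and added to the dilutions. Incubation at 37 °C with agitation, OD read every 15 min; MIC is the lowest concentration preventing any OD rise after 18 h.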"}, "Escherichia coli [1]": {"system": "Escherichia coli", "assay": "Antibacterial activity against Escherichia coli OCC 122 after 18 hrs", "type": "functional", "details": "OCC 122, 18 h", "method_in_brief": "as §1"}, "Bacillus subtilis": {"system": "Bacillus subtilis", "assay": "Antibacterial activity against Bacillus subtilis NCTC 10073 after 18 hrs", "type": "functional", "details": "NCTC 10073, 18 h", "method_in_brief": "as §1"}, "Escherichia coli [2]": {"system": "Escherichia coli", "assay": "Antibacterial activity against Escherichia coli ATCC 35218 after 18 hrs", "type": "functional", "details": "ATCC 35218, 18 h", "method_in_brief": "as §1"}, "[3]": {"system": "Staphylococcus epidermidis", "assay": "Antibacterial activity against Staphylococcus epidermidis 155 after 18 hrs", "type": "functional", "details": "Staphylococcus epidermidis, 155, 18 h", "method_in_brief": "as §1"}, "Escherichia coli [4]": {"system": "Escherichia coli", "assay": "Antibacterial activity against Escherichia coli ATCC 11775 after 18 hrs", "type": "functional", "method_in_brief": "as §1"}, "Citrobacter freundii": {"system": "Citrobacter freundii", "assay": "Antibacterial activity against Citrobacter freundii OCC 851 after 18 hrs", "type": "functional", "details": "OCC 851, 18 h", "method_in_brief": "as §1"}, "[5]": {"assay": "Antibacterial activity against Salmonella enterica subspecies enterica serotype Pullorum OCC 273 after 18 hrs", "type": "functional, Salmonella enterica subsp. enterica serovar Pullorum", "details": "OCC 273, 18 h", "method_in_brief": "as §1"}, "[6]": {"system": "Staphylococcus epidermidis", "assay": "Antibacterial activity against Staphylococcus epidermidis ATCC 12228 after 18 hrs", "type": "functional", "details": "ATCC 12228, 18 h", "method_in_brief": "as §1"}, "Aeromonas hydrophila": {"system": "Aeromonas hydrophila", "assay": "Antibacterial activity against Aeromonas hydrophila OCC 778 after 18 hrs", "type": "functional", "details": "OCC 778, 18 h", "method_in_brief": "as §1"}, "[7]": {"system": "Staphylococcus epidermidis", "assay": "Antibacterial activity against Staphylococcus epidermidis ATCC 14990 after 18 hrs", "type": "functional", "details": "ATCC 14990, 18 h", "method_in_brief": "as §1"}, "[8]": {"system": "Staphylococcus haemolyticus", "assay": "Antibacterial activity against Staphylococcus haemolyticus OCC 2223 after 18 hrs", "type": "functional", "details": "OCC 2223, 18 h", "method_in_brief": "(§2)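 Broth microdilution in Nutrient Broth No. 2. Ethanol stocks were diluted in broth to 0.01–128 µg/ml for triclosan and 0.25–256 µg/ml for glycosides. Overnight 37°C NB2 cultures were diluted 1 in 10^4 in saline and added to the wells. Plates were incubated at 37°C with OD read every 15 min after agitation. MIC was the lowest concentration giving no OD increase at 18 h.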"}, "Streptococcus agalactiae": {"system": "Streptococcus agalactiae", "assay": "Antibacterial activity against Streptococcus agalactiae OCC 182 after 18 hrs", "type": "functional", "details": "OCC 182, 18 h", "method_in_brief": "as §2"}, "Escherichia coli [9]": {"system": "Escherichia coli", "assay": "Antibacterial activity against Escherichia coli 700728 after 18 hrs", "type": "functional", "details": "Escherichia coli, 700728, 18 h", "method_in_brief": "as §1"}, "[10]": {"assay": "Antibacterial activity against Salmonella enterica subspecies enterica serotype Arizonae OCC 706 after 18 hrs", "type": "functional, Salmonella enterica subsp. enterica serovar Arizonae", "details": "OCC 706, 18 h", "method_in_brief": "as §1"}, "Escherichia coli [11]": {"system": "Escherichia coli", "assay": "Antibacterial activity against Escherichia coli ATCC 10536 after 18 hrs", "type": "functional", "details": "ATCC 10536, 18 h", "method_in_brief": "as §1"}, "Staphylococcus aureus [12]": {"system": "Staphylococcus aureus", "assay": "Antibacterial activity against Staphylococcus aureus ATCC 6538 after 18 hrs", "type": "functional", "details": "ATCC 6538, 18 h", "method_in_brief": "as §1"}, "Escherichia coli [13]": {"system": "Escherichia coli", "assay": "Antibacterial activity against Escherichia coli NCTC 13216 after 18 hrs", "type": "functional", "details": "NCTC 13216, 18 h", "method_in_brief": "as §1"}, "Streptococcus viridans": {"system": "Streptococcus viridans", "assay": "Antibacterial activity against Streptococcus viridans OCC 234 after 18 hrs", "type": "functional", "details": "OCC 234, 18 h", "method_in_brief": "as §2"}, "Staphylococcus aureus [14]": {"system": "Staphylococcus aureus", "assay": "Antibacterial activity against Staphylococcus aureus NCTC 13758 after 18 hrs", "type": "functional", "details": "NCTC 13758, 18 h", "method_in_brief": "as §1"}, "Streptococcus pyogenes": {"system": "Streptococcus pyogenes", "assay": "Antibacterial activity against Streptococcus pyogenes ATCC 19615 after 18 hrs", "type": "functional", "details": "ATCC 19615, 18 h", "method_in_brief": "as §2"}, "[15]": {"assay": "Antibacterial activity against Salmonella enterica subspecies enterica serotype Nottingham NCTC 7832 after 18 hrs", "type": "functional, Salmonella enterica subsp. enterica serovar Nottingham", "details": "NCTC 7832, 18 h", "method_in_brief": "as §1"}, "Staphylococcus aureus [16]": {"system": "Staphylococcus aureus", "assay": "Antibacterial activity against Staphylococcus aureus OCC 106 after 18 hrs", "type": "functional", "details": "OCC 106, 18 h", "method_in_brief": "as §1"}, "[17]": {"system": "Salmonella enterica subsp. enterica serovar Abony", "assay": "Antibacterial activity against Salmonella enterica subspecies enterica serotype Abony NCTC 6017 after 18 hrs", "type": "functional", "details": "NCTC 6017, 18 h", "method_in_brief": "as §1"}, "Enterococcus faecalis": {"system": "Enterococcus faecalis", "assay": "Antibacterial activity against Enterococcus faecalis ATCC 33186 after 18 hrs", "type": "functional", "details": "ATCC 33186, 18 h", "method_in_brief": "as §1"}, "Klebsiella aerogenes": {"system": "Klebsiella aerogenes", "assay": "Antibacterial activity against Klebsiella aerogenes NCTC 8167 after 18 hrs", "type": "functional", "details": "NCTC 8167, 18 h", "method_in_brief": "as §1"}, "Klebsiella pneumoniae": {"system": "Klebsiella pneumoniae", "assay": "Antibacterial activity against Klebsiella pneumoniae ATCC 10031 after 18 hrs", "type": "functional", "details": "ATCC 10031, 18 h", "method_in_brief": "as §1"}, "[18]": {"assay": "Antibacterial activity against Salmonella enterica subspecies enterica serotype Indiana OCC 597 after 18 hrs", "type": "functional, Salmonella enterica subsp. enterica serovar Indiana", "details": "OCC 597, 18 h", "method_in_brief": "as §1"}},
  "data": [
    {"smiles": "OC[C@H]1O[C@H](Oc2cc(Cl)ccc2Oc2ccc(Cl)cc2Cl)[C@H](O)[C@@H](O)[C@H]1O", "values": [
      {"measurement": "MIC", "setting": "Serratia marcescens", "result": "> 256", "unit": "µg/mL"},
      {"measurement": "MIC", "setting": "Escherichia coli [1]", "result": "16 to 64", "unit": "µg/mL"},
      {"measurement": "MIC", "setting": "Bacillus subtilis", "result": 256, "unit": "µg/mL"},
      {"measurement": "MIC", "setting": "Escherichia coli [2]", "result": "16 to 64", "unit": "µg/mL"},
      {"measurement": "MIC", "setting": "[3]", "result": "8 to 32", "unit": "µg/mL"},
      {"measurement": "MIC", "setting": "Escherichia coli [4]", "result": "16 to 64", "unit": "µg/mL"},
      {"measurement": "MIC", "setting": "Citrobacter freundii", "result": 64, "unit": "µg/mL"},
      {"measurement": "MIC", "setting": "[5]", "result": "32 to 64", "unit": "µg/mL"},
      {"measurement": "MIC", "setting": "[6]", "result": "8 to 32", "unit": "µg/mL"},
      {"measurement": "MIC", "setting": "Aeromonas hydrophila", "result": "> 256", "unit": "µg/mL"},
      {"measurement": "MIC", "setting": "[7]", "result": "8 to 32", "unit": "µg/mL"},
      {"measurement": "MIC", "setting": "[8]", "result": 16, "unit": "µg/mL"},
      {"measurement": "MIC", "setting": "Streptococcus agalactiae", "result": "> 256", "unit": "µg/mL"},
      {"measurement": "MIC", "setting": "Escherichia coli [9]", "result": "16 to 64", "unit": "µg/mL"},
      {"measurement": "MIC", "setting": "[10]", "result": "32 to 64", "unit": "µg/mL"},
      {"measurement": "MIC", "setting": "Escherichia coli [11]", "result": "16 to 64", "unit": "µg/mL"},
      {"measurement": "MIC", "setting": "Staphylococcus aureus [12]", "result": "8 to 16", "unit": "µg/mL"},
      {"measurement": "MIC", "setting": "Escherichia coli [13]", "result": "16 to 64", "unit": "µg/mL"},
      {"measurement": "MIC", "setting": "Streptococcus viridans", "result": "> 256", "unit": "µg/mL"},
      {"measurement": "MIC", "setting": "Staphylococcus aureus [14]", "result": "8 to 16", "unit": "µg/mL"},
      {"measurement": "MIC", "setting": "Streptococcus pyogenes", "result": 256, "unit": "µg/mL"},
      {"measurement": "MIC", "setting": "[15]", "result": "32 to 64", "unit": "µg/mL"},
      {"measurement": "MIC", "setting": "Staphylococcus aureus [16]", "result": "8 to 16", "unit": "µg/mL"},
      {"measurement": "MIC", "setting": "[17]", "result": "32 to 64", "unit": "µg/mL"},
      {"measurement": "MIC", "setting": "Enterococcus faecalis", "result": "> 256", "unit": "µg/mL"},
      {"measurement": "MIC", "setting": "Klebsiella aerogenes", "result": 32, "unit": "µg/mL"},
      {"measurement": "MIC", "setting": "Klebsiella pneumoniae", "result": 1, "unit": "µg/mL"},
      {"measurement": "MIC", "setting": "[18]", "result": "32 to 64", "unit": "µg/mL"}
    ]}
  ]
}
